The record followed here is ChEMBL document CHEMBL1128709, “Discovery and structure-activity relationships of sulfonamide ETA-selective antagonists” (J Med Chem, 1995).

The species named for the first test is Rattus norvegicus. The experiment in a line: Tested for antagonistic activity against ET-1 induced increase in intracellular [Ca2+] in VSM-A10 cells. It is filed as functional, cell-based.
Conditions: not given
The procedure, abridged: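 A10 cells challenged with 3 nM ET-1; the rise in free intracellular Ca2+ was measured with and without compound. Values reported as IC50.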
As usually defined, the IC50 is the concentration needed to halve the response being measured. `Cc1onc(NS(=O)(=O)c2ccc(N)cc2)c1C` [SULFATROXAZOLE] registered an IC50 of 40 µM. On the same count and under the same terms, with `Cc1noc(NS(=O)(=O)c2ccc(N)cc2)c1C` [SULFISOXAZOLE] the figure was 40 µM.

For another test, the target named is T1, Endothelin-1 receptor (Rattus norvegicus, UniProt P26684).
T1 sequence (P26684 whole entry): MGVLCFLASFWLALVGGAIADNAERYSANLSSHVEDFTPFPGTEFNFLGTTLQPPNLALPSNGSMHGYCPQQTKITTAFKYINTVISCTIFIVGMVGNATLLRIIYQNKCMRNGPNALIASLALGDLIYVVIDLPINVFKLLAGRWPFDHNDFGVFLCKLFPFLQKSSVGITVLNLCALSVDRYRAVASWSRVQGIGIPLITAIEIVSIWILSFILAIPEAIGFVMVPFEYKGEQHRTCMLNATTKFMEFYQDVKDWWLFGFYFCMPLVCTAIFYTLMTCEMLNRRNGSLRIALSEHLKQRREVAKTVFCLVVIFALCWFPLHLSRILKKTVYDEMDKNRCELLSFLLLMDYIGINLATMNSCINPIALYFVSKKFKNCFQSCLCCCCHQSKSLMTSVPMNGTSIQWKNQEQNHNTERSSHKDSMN
The experiment in a line: Antagonism of [125 I]ET-1 binding to the rat endothelin receptor in vascular smooth muscle VSM-A10 cells.
Conditions: not given
Format: cell-based.
In turn, `Cc1noc(NS(=O)(=O)c2ccc(NCc3ccccc3)cc2)c1C` registered an IC50 of 9.8 µM. On the same count and under the same terms, with `Cc1onc(NS(=O)(=O)c2cccc3c(N(C)C)cccc23)c1C` the figure was 0.06 µM; with `Cc1cc(NS(=O)(=O)c2cccc3c(N(C)C)cccc23)on1`, 8.9 µM; with `Cc1[n-][o+]c(NS(=O)(=O)c2cccc([N+](=O)[O-])c2)c1C`, 7.8 µM. Consider `Cc1noc(NS(=O)(=O)c2cccc3c(N4CCCC4=O)cccc23)c1C`, for which the IC50 was found to be 0.13 µM. This IC50 is about 60-fold lower than that of the compound before. For `Cc1noc(NS(=O)(=O)c2cccc3ccc(N)cc23)c1C`, the IC50 is 1.4 µM. This IC50 is about 11-fold higher than that of the compound before. The same measure, in the same setting: with `Cc1noc(NS(=O)(=O)c2cccc3c(N(C)C)cccc23)c1Cc1ccccc1` the figure was 50 µM; with `CCOC(=O)c1c(C)noc1NS(=O)(=O)c1cccc2c(N(C)C)cccc12`, 31 µM.

Compound `Cc1noc(NS(=O)(=O)c2cccc3c(NC(=O)C(C)C)cccc23)c1C` had an IC50 of 0.88 µM.

As for `Cc1noc(NS(=O)(=O)c2ccc(NC(=O)CN)cc2)c1C`, the IC50 came to 6.5 µM. The compound `Cc1noc(NS(=O)(=O)c2ccc(F)cc2)c1C` had an IC50 of 1 µM.

Take `Nc1ccc(S(=O)(=O)Nc2noc3c2CCCC3)cc1`: the IC50 worked out at 32 µM. This IC50 lies about 32-fold higher than the previous one. For `Cc1noc(NS(=O)(=O)c2cccc3c(NCCCCCc4ccccc4)cccc23)c1C`, the IC50 was found to be 3.05 µM. Regarding `Cc1noc(NS(=O)(=O)c2ccc(NC(=O)Nc3ccccc3)cc2)c1C`, the IC50 is 38 µM. On the same count and under the same terms, with `CN(C)c1cccc2c(S(=O)(=O)Nc3onc4c3CCCC4)cccc12` the figure was 153 µM. For the compound `O=S(=O)(Nc1nccs1)c1ccc(O)cc1`, the IC50 was determined as 30 µM. In the case of `CC(C)(C)c1cc(NS(=O)(=O)c2ccc(N)cc2)no1`, the IC50 is more than 32 µM. Turning to `CCNc1cccc2c(S(=O)(=O)Nc3onc(C)c3C)cccc12`, the IC50 worked out at 0.06 µM.

As to `Cc1noc(NS(=O)(=O)c2cccc3c(NC(=S)Nc4ccccc4)cccc23)c1C`, the IC50 stood at 0.15 µM. `Nc1ccc(S(=O)(=O)Nc2cc(-c3ccccc3)on2)cc1` came in with a concentration for half-maximal inhibition (IC50) of more than 32 µM.

As to `Cc1noc(NC(=O)c2ccc(N)cc2)c1C`, the IC50 was more than 32 µM.

For the compound `Cc1noc(NS(=O)(=O)c2cccc3c(N4CCCCC4)cccc23)c1C`, the half-maximal inhibitory concentration (IC50) stood at 1.76 µM. `Cc1noc(NS(=O)(=O)c2ccc(NC(=S)Nc3ccccc3)cc2)c1C` registered an IC50 of 4.1 µM.

Regarding `CCCCCNc1cccc2c(S(=O)(=O)Nc3onc(C)c3C)cccc12`, the IC50 turned out to be 0.08 µM. Compared with the last compound, the IC50 is about 51-fold lower.

For the compound `CCc1noc(NS(=O)(=O)c2cccc3c(N(C)C)cccc23)c1C`, the IC50 stood at 1.17 µM. `CNc1cccc2c(S(=O)(=O)Nc3onc(C)c3C)cccc12` returned an IC50 of 0.13 µM. With `Cc1noc(NS(=O)(=O)c2cccc3c(N(C)C)cccc23)c1[N+](=O)[O-]`, the IC50 was 17.3 µM. Turning to `Cc1noc(NS(=O)(=O)c2cccc3c(CN(C)C)cccc23)c1C`, the IC50 was 2.8 µM. In the case of `Cc1noc(NS(=O)(=O)c2cccc3c(N(C)C)cccc23)c1-c1ccccc1`, the IC50 worked out at 15.9 µM.

`CCCNc1cccc(S(=O)(=O)Nc2onc(C)c2C)c1` gave an IC50 of 2.1 µM. The compound `Cc1noc(N(CC(=O)O)S(=O)(=O)c2ccc(N)cc2)c1C` registered an IC50 of more than 32 µM. Compound `Cc1noc(NS(=O)(=O)c2ccc(NCC(=O)O)cc2)c1C` yielded a concentration for half-maximal inhibition (IC50) of 12 µM.

Take `COC(=O)c1cccc2c(S(=O)(=O)Nc3onc(C)c3C)cccc12`: the IC50 was determined as 3.38 µM. In turn, `Cc1cnoc1NS(=O)(=O)c1cccc2c(N(C)C)cccc12` gave an IC50 of 4.9 µM. As to `Cc1noc(NS(=O)(=O)c2cccc3c(N(C)C(C)C)cccc23)c1C`, the IC50 was found to be 0.13 µM. Consider `Cc1cc(NS(=O)(=O)c2ccc(N)cc2)on1`, for which the IC50 was 28 µM. Compound `Cc1noc(NS(=O)(=O)c2cccc3c(N4CCCCC4=O)cccc23)c1C` yielded an IC50 of 0.27 µM.

`CCc1c(C)noc1NS(=O)(=O)c1cccc2c(N(C)C)cccc12`: the IC50 was found to be 0.29 µM. As to `CCCNc1ccc(S(=O)(=O)Nc2onc(C)c2C)cc1`, the IC50 is 27 µM. This IC50 is about 93-fold higher than that of the compound before. Compound `Nc1ccc(S(=O)(=O)Nc2nncs2)cc1` yielded an IC50 of 57 µM. In the case of `CCOC(=O)C(C)Nc1cccc2c(S(=O)(=O)Nc3onc(C)c3C)cccc12` (stereo not drawn), the IC50 was 0.4 µM. On the same count and under the same terms, with `Cc1noc(NS(=O)(=O)c2cccc3c(NCCC(c4ccccc4)c4ccccc4)cccc23)c1C` the figure was 7.8 µM. `Cc1noc(NS(=O)(=O)c2cccc3c(N4CCCC4)cccc23)c1C`: the IC50 worked out at 0.03 µM. In turn, `Cc1noc(NS(=O)(=O)c2ccc3cc(N)ccc3c2)c1C` yielded an IC50 of 0.66 µM. `Cc1noc(N(C)S(=O)(=O)c2ccc(N)cc2)c1C` registered an IC50 of more than 32 µM. Compound `Cc1noc(NS(=O)(=O)c2cccc3c(O)cccc23)c1C` had an IC50 of 7.8 µM.

Compound `CCCCN(CCCC)c1cccc2c(S(=O)(=O)Nc3onc(C)c3C)cccc12` gave an IC50 of 15.9 µM. The compound `Cc1noc(NS(=O)(=O)c2cccc3c(NC(C)C)cccc23)c1C` had a half-inhibitory concentration (IC50) of 0.02 µM. On the same count and under the same terms, with `Cc1noc(NS(=O)(=O)c2cccc(-c3ccccc3)c2)c1C` the figure was 5.4 µM. The same measure, in the same setting: with `Cc1noc(NS(=O)(=O)c2cccc3c(NCCCC(=O)O)cccc23)c1C` the figure was 1.96 µM; with `Cc1noc(NS(=O)(=O)c2cccc3c(C(C)(C)O)cccc23)c1C`, 2.89 µM. With `Cc1noc(NS(=O)(=O)c2cccc3c(NCc4ccccc4)cccc23)c1C`, the IC50 came to 0.59 µM. The compound `Nc1ccc(S(=O)(=O)Nc2nccs2)cc1` [SULFATHIAZOLE] displayed an IC50 of 69 µM. `CC(=O)N(c1onc(C)c1C)S(=O)(=O)c1ccc(N)cc1` [SULFISOXAZOLE ACETYL]: the IC50 amounted to 13 µM.

A further test is filed under the species Oryctolagus cuniculus. Nature of the test: In vitro functional antagonistic testing by obtaining ET-1 concentration response curves in rabbit carotid artery rings in the presence or absence of antagonist.
Conditions: not given
The procedure, abridged:
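Concentration-response curves to ET-1 in rabbit carotid artery rings. KB determined when at least 3 antagonist concentrations were tested; apparent KB calculated when only one concentration was used.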
By Kb is commonly meant the equilibrium dissociation constant of an antagonist, usually derived from a functional assay. `Cc1noc(NS(=O)(=O)c2cccc3c(N4CCCC4=O)cccc23)c1C`: the Kb is 9.6 µM.

`CCNc1cccc2c(S(=O)(=O)Nc3onc(C)c3C)cccc12`: the Kb amounted to 0.5 µM. Regarding `Cc1noc(NS(=O)(=O)c2cccc3c(NC(=S)Nc4ccccc4)cccc23)c1C`, the Kb came to 13 µM. The compound `CCCCCNc1cccc2c(S(=O)(=O)Nc3onc(C)c3C)cccc12` showed a Kb of 0.27 µM. `CNc1cccc2c(S(=O)(=O)Nc3onc(C)c3C)cccc12`: the Kb was 1.6 µM. Compound `CCCNc1cccc(S(=O)(=O)Nc2onc(C)c2C)c1` displayed a Kb of 70 µM. In turn, `Cc1noc(NS(=O)(=O)c2cccc3c(N(C)C(C)C)cccc23)c1C` gave a Kb of 0.7 µM. As for `CCOC(=O)C(C)Nc1cccc2c(S(=O)(=O)Nc3onc(C)c3C)cccc12` (stereo not drawn), the Kb was found to be 3.1 µM.

For the compound `Cc1noc(NS(=O)(=O)c2cccc3c(N4CCCC4)cccc23)c1C`, the Kb was 0.28 µM. Regarding `Cc1noc(NS(=O)(=O)c2ccc3cc(N)ccc3c2)c1C`, the Kb stood at 43 µM. As for `CC(=O)Nc1cccc2c(S(=O)(=O)Nc3onc(C)c3C)cccc12`, the Kb came to 11 µM. The compound `Cc1noc(NS(=O)(=O)c2cccc3c(NC(C)C)cccc23)c1C` returned a Kb of 0.33 µM. For the compound `Cc1noc(NS(=O)(=O)c2cccc3c(N(C)C)cccc23)c1C` [BMS-182874], the Kb amounted to 0.52 µM.

The same test, now with this note: read-out: KB app.
On to `Cc1noc(NS(=O)(=O)c2ccc(NCc3ccccc3)cc2)c1C`, for which the Kb is 100 µM.

On to `Cc1onc(NS(=O)(=O)c2cccc3c(N(C)C)cccc23)c1C`, for which the Kb is 0.98 µM. On the same count and under the same terms, with `Cc1noc(NS(=O)(=O)c2ccc(F)cc2)c1C` the figure was 40 µM. As to `Cc1noc(NS(=O)(=O)c2cccc3c(N4CCCCC4)cccc23)c1C`, the Kb was 4 µM. For `Cc1cc(NS(=O)(=O)c2ccc(O)cc2)no1`, the Kb was more than 100 µM.

As to `CCc1noc(NS(=O)(=O)c2cccc3c(N(C)C)cccc23)c1C`, the Kb turned out to be 3 µM. Turning to `Cc1noc(NS(=O)(=O)c2cccc3c(N(C)C)cccc23)c1[N+](=O)[O-]`, the Kb is more than 100 µM. With `Cc1noc(NS(=O)(=O)c2cccc3c(CN(C)C)cccc23)c1C`, the Kb amounted to 20 µM.

As for `Cc1noc(NS(=O)(=O)c2ccc(O)cc2)c1C`, the Kb was more than 100 µM. In the case of `Cc1noc(NS(=O)(=O)c2cccc3c(N4CCCCC4=O)cccc23)c1C`, the Kb was 7 µM.

On to `CCc1c(C)noc1NS(=O)(=O)c1cccc2c(N(C)C)cccc12`, for which the Kb came out at 4 µM.

Turning to `CCCNc1ccc(S(=O)(=O)Nc2onc(C)c2C)cc1`, the Kb stood at 40 µM.

In the case of `Cc1noc(NS(=O)(=O)c2cccc3c(N)cccc23)c1C`, the Kb was more than 10 µM. For the compound `CC(=O)Nc1cccc2cc(S(=O)(=O)Nc3onc(C)c3C)ccc12`, the Kb amounted to 40 µM. Same read-out and setting: with `Cc1noc(NS(=O)(=O)c2cccc3c(O)cccc23)c1C` the figure was 100 µM; with `Cc1noc(NS(=O)(=O)c2cccc3c(NCCCC(=O)O)cccc23)c1C`, 30 µM. Regarding `Cc1noc(NS(=O)(=O)c2cccc3c(NCc4ccccc4)cccc23)c1C`, the Kb came out at 0.9 µM.

In the case of `Cc1cc(NS(=O)(=O)c2ccc(N)cc2)no1` [SULFAMETHOXAZOLE], the Kb was more than 100 µM. The same measure, in the same setting: with `Cc1noc(NS(=O)(=O)c2ccc(N)cc2)c1C` [SULFISOXAZOLE] the figure was more than 100 µM.
